Inconclusive results are not listed.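 Rule for the calls, unless noted: active = inhibition over a set limit, the all-compound mean plus 3 SD, in both replicate runs; inconclusive = over that limit in just one replicate run; inactive = at or under that limit in both runs.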
What was measured:
[1] = OD615 S. cerevisiae growth inhibition, permissive medium, pilot counter-assay, permissive growth control for S. cerevisiae lifespan shortening project (AID 705;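 active = growth inhibition above 25% in both replicates, a cutoff set 3 SD above the mean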); details: OD615, 24 h, at 10 µM, hits give high values
Summary of the method: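 System: engineered DeaD yeast; Medium: permissive raffinose/galactose medium; Compound dosing: 10 µM single dose, 0.25% DMSO; Incubation: 4 h cell pre-growth, 24 h exposure at 30 °C; Technique: OD at 615 nm; Evaluation: growth inhibition from lowered OD615 after 24 h.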

[2] = Restrictive medium S. cerevisiae growth inhibition, OD615, pilot screen of yeast lifespan reduction project, restrictive growth control (AID 706;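 active = growth inhibition above a set limit, 3 SD over mean compound inhibition, in both replicates, cut at about 43% in these data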;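 note: modified DeaD lifespan yeast strain shifted to restrictive glucose medium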); details: OD615, 48 h, at 10 µM, hits give high values
Summary of the method: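 Material: modified S. cerevisiae; buffer or medium: CSMM-D glucose medium; doses: one concentration, 10 µM final, 0.25% DMSO; incubation: 48 h compound exposure at 30 °C; detection: optical density at 615 nm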

[3] = viability gain of MRP-1-high H69AR cells under doxorubicin, pilot screen, MRP-1 activator project, CellTiter-Glo, duplicate (AID 807;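 active = viability increase at or above a cutoff of the median across tested compounds plus 3 SD, cut at about 8.5% in these data, passing the limit was not always enough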;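 note: compound pretreatment 18-22 h then 72 h combined with doxorubicin; 0% = doxorubicin alone and 100% = vehicle without doxorubicin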); details: H69AR viability with doxorubicin, CellTiter-Glo luminescence; at 10 µM; hits give high values
[4] = growth suppression of beta-catenin knockout HCT116, pilot screen, human colon tumor cells (AID 823;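 active = cell viability at or below a set limit in both duplicate runs, the limit being the all-compound median minus 4 SD, cut at about 23% in these data, passing the limit was not always enough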;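 note: 0% = wells killed by 20 µM Hyamine and 100% = untreated DMSO cell wells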); details: CellTiter-Glo, 60 h, at 10 µM, hits give low values
[5] = growth suppression of PTEN-deleted HCT116, pilot screen, cell-based, HCT116 clonal line, CellTiter-Glo (AID 824;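 active = viability at or below 27.92% in each of two runs, the all-compound median minus 4 SD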;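 note: 0% = 20 µM Hyamine control and 100% = vehicle cell control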); details: 60 h, at 10 µM, hits give low values
[6] = inhibitors of the yeast RAM network, pilot screen, dse1pr::URA3 reporter, 5-FOA selection (AID 869);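 note: 0% = DMSO wells with no growth and 100% = 10 µM 1-NA-PP1 with full growth; RAM network block rescues cells from 5-FOA so hits raise OD615 growth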; details: S. cerevisiae dse1pr::URA3 5-FOA growth, OD615, 2 d; at 10 µM; hits give high values; strain carries analog-sensitive mutant Cbk1 kinase
[7] = RAM signaling pathway blockade in yeast – S. cerevisiae, Pdr1DBD-CYC8 efflux-inhibited sensitized strain, primary screen (AID 1298;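 active = RAM network inhibition above 8.4% in each of two replicates, 3 SD over the compound average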;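 note: 0% = DMSO untreated cells without growth and 100% = 10 µM 1-NA-PP1 full growth; higher means more yeast growth rescued from 5-FOA killing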); details: S. cerevisiae cbk1-as DSE1-URA3 strain, 5-FOA growth OD615, 2 d; at 50 µM; hits give high values

CCOC(=O)c1ccc(N2C(=O)c3n[nH]c(C)c3C2c2ccccn2)cc1 (stereo unspecified)
inactive: growth inhibition [1] 0.375% | growth inhibition [2] 3.62% | viability increase [3] 0.57% | viability [4] 108% | viability [5] 114% | inhibition [6] 0.195% | RAM network inhibition [7] 3.09%

Brc1ccc2c(c1)c1nc3ccccc3nc1n2CCN1CCOCC1
inactive: growth inhibition [1] -11% | growth inhibition [2] -0.14% | viability increase [3] -5.95% | viability [4] 56% | viability [5] 59.4% | inhibition [6] 4.42% | RAM network inhibition [7] 5.58%

COc1ccc(Cl)cc1NC(=O)c1cnc2sccn2c1=O
inactive: growth inhibition [1] -6.94% | growth inhibition [2] 9.97% | viability increase [3] -5.14% | viability [4] 82.9% | viability [5] 82.6% | inhibition [6] 4.45% | RAM network inhibition [7] 6.59%

COc1ccccc1N1CCN(C(=O)c2cc3c(=O)n(C)c4ccccc4c3n2C)CC1
inactive: growth inhibition [1] -7.35% | growth inhibition [2] 3.62% | viability increase [3] 2.2% | viability [4] 67.3% | viability [5] 72% | inhibition [6] 0.125% | RAM network inhibition [7] -0.26%

CCN=C1SC(CC(=O)NC(N)=O)C(=O)N1CC (stereo unspecified)
inactive: growth inhibition [1] -12.5% | growth inhibition [2] -17.8% | viability increase [3] 0.51% | viability [4] 101% | viability [5] 101% | inhibition [6] 1.3% | RAM network inhibition [7] 1.66%

Cc1nnc(NC(=O)CSc2cn(Cc3ccccc3)c3ccccc23)s1
inactive: growth inhibition [1] -8.99% | growth inhibition [2] -0.275% | viability increase [3] -2.83% | viability [4] 82.2% | viability [5] 81.2% | inhibition [6] 2.86% | RAM network inhibition [7] 2.77%

COc1ccc(OC)c(S(=O)(=O)NCCc2cn3ccsc3n2)c1
inactive: growth inhibition [1] -6.71% | growth inhibition [2] -11.5% | viability increase [3] -2.28% | viability [4] 105% | viability [5] 103% | inhibition [6] 3.81% | RAM network inhibition [7] 3.59%

Nc1c(C(=O)c2ccc(Br)s2)oc2ccccc12
inactive: growth inhibition [1] -9.21% | growth inhibition [2] -4.51% | viability increase [3] -5.46% | viability [4] 88.8% | viability [5] 88.7% | inhibition [6] -0.045% | RAM network inhibition [7] 2.7%

O=C(NCCc1csc(-c2cccnc2)n1)c1ccc(Br)o1
inactive: growth inhibition [1] 1.56% | growth inhibition [2] 10.1% | viability increase [3] -2.6% | viability [4] 107% | viability [5] 97.3% | inhibition [6] 0% | RAM network inhibition [7] 2.18%

Cc1ccc(C)c(NC(=O)CS(=O)(=O)c2c[nH]c3ccccc23)c1
inactive: growth inhibition [1] -9.01% | growth inhibition [2] -31.9% | viability increase [3] -2.95% | viability [4] 96.5% | viability [5] 93.5% | inhibition [6] 2.13% | RAM network inhibition [7] -0.27%

CCOc1ccc(-n2c(SCC(=O)NCc3ccco3)nc3c([nH]c4ccccc43)c2=O)cc1
inactive: growth inhibition [1] -2.76% | growth inhibition [2] -7.4% | viability increase [3] -3.17% | viability [4] 68.5% | viability [5] 64.1% | inhibition [6] 1.14% | RAM network inhibition [7] 7.07%

O=C1Nc2ccccc2C(O)(C(=O)NCc2ccc3c(c2)OCO3)N1c1ccccc1 (stereo unspecified)
inactive: growth inhibition [1] -2.08% | growth inhibition [2] -15.5% | viability increase [3] -3.17% | viability [4] 91.7% | viability [5] 92.5% | inhibition [6] 0.54% | RAM network inhibition [7] 0.05%

CC1CCN(C(=O)CSc2ccc3nnc(-c4cccc(F)c4)n3n2)CC1
inactive: growth inhibition [1] -0.835% | growth inhibition [2] -0.735% | viability increase [3] -3.12% | viability [4] 79.5% | viability [5] 81.3% | inhibition [6] 0.67% | RAM network inhibition [7] -1.03%

O=C(CCCn1c(=O)oc2ccccc21)N1CCc2ccccc2C1
inactive: growth inhibition [1] -8.29% | growth inhibition [2] -14.1% | viability increase [3] -4.06% | viability [4] 94.3% | viability [5] 95.2% | inhibition [6] 1.48% | RAM network inhibition [7] 4.82%

COc1ccc(N(CC(=O)NCc2cccs2)S(=O)(=O)c2c(C)nn(C)c2C)cc1
inactive: growth inhibition [1] -2.88% | growth inhibition [2] -15.2% | viability increase [3] -3.49% | viability [4] 88.6% | viability [5] 86.9% | inhibition [6] 0.535% | RAM network inhibition [7] -0.27%

COCCN1C(=O)c2ccccc2C(C(=O)NCCN(C)C)C1c1ccc(F)cc1 (stereo unspecified)
inactive: growth inhibition [1] -15% | growth inhibition [2] -19.9% | viability increase [3] -1.59% | viability [4] 92.1% | viability [5] 98.4% | inhibition [6] 1.89% | RAM network inhibition [7] 2.13%

Cc1cc(C(=O)NCC2CCCO2)n(-c2ccccc2)n1 (stereo unspecified)
inactive: growth inhibition [1] -0.68% | growth inhibition [2] -2.33% | viability increase [3] -1.22% | viability [4] 100% | viability [5] 103% | inhibition [6] 0.28% | RAM network inhibition [7] 2.07%

CC1CCCN(C(C(=O)Nc2ccc3c(c2)OCO3)c2ccccc2)C1 (stereo unspecified)
inactive: growth inhibition [1] -8.14% | growth inhibition [2] 5.27% | viability increase [3] -3.45% | viability [4] 79.6% | viability [5] 79.4% | inhibition [6] 1.85% | RAM network inhibition [7] 1.67%

Cc1ccc(NC(=O)C2CCCN(S(=O)(=O)c3ccc4c(c3)oc(=O)n4C)C2)nc1 (stereo unspecified)
inactive: growth inhibition [1] -7.92% | growth inhibition [2] -2.67% | viability increase [3] -0.05% | viability [4] 101% | viability [5] 101% | inhibition [6] 1.09% | RAM network inhibition [7] -2.07%

Cc1cccc(-n2ncc3c(N(C)C4CCCCC4)ncnc32)c1
inactive: growth inhibition [1] 4.55% | growth inhibition [2] 23% | viability increase [3] 2.07% | viability [4] 84.7% | viability [5] 85.8% | inhibition [6] -1.19% | RAM network inhibition [7] 3.02%

Cc1cc(N2C(=O)C3CC=CCC3C2=O)cc(C)c1Br (stereo unspecified)
inactive: growth inhibition [1] -3.4% | growth inhibition [2] -11.6% | viability increase [3] -1.05% | viability [4] 95.5% | viability [5] 95.2% | inhibition [6] 2.22% | RAM network inhibition [7] 6.44%

COCCNC(=O)c1cc(-c2ccc(Cl)c(Cl)c2)on1
inactive: growth inhibition [1] -2.25% | growth inhibition [2] -1.81% | viability increase [3] -0.93% | viability [4] 82.5% | viability [5] 87.8% | inhibition [6] 0.18% | RAM network inhibition [7] 5.68%

COc1cc(SC)ccc1C(=O)Nc1ccc2c(c1)CCN2S(C)(=O)=O
inactive: growth inhibition [1] -4.62% | growth inhibition [2] -7.36% | viability increase [3] 0.15% | viability [4] 100% | viability [5] 94.2% | inhibition [6] 3.22% | RAM network inhibition [7] 4.39%

C1=C(N2CCOCC2)/C(=C/c2nc3ccccc3[nH]2)CC1
inactive: growth inhibition [1] -10.4% | growth inhibition [2] 19.2% | viability increase [3] -4.25% | viability [4] 78.9% | viability [5] 82.1% | inhibition [6] 0.41% | RAM network inhibition [7] 2.44%

COc1ccc(OCC(=O)N(C)Cc2ccccc2)cc1
inactive: growth inhibition [1] -3.42% | growth inhibition [2] 1.48% | viability increase [3] -2.43% | viability [4] 96% | viability [5] 91.7% | inhibition [6] 0.72% | RAM network inhibition [7] 0.61%

COCCNC(=O)c1cc2c(=O)n(C)c3ccccc3c2n1C
inactive: growth inhibition [1] -11.1% | growth inhibition [2] -7.54% | viability increase [3] -4.57% | viability [4] 84.4% | viability [5] 84.4% | inhibition [6] 2.69% | RAM network inhibition [7] 0.36%

Cc1ccn2cc(CCNC(=O)c3ccc(Br)o3)nc2c1
inactive: growth inhibition [1] -10.6% | growth inhibition [2] -12.7% | viability increase [3] -0.26% | viability [4] 93.8% | viability [5] 95.4% | inhibition [6] 3.01% | RAM network inhibition [7] 4.83%

O=C1CC2CS(=O)(=O)CC2N1C1CCCCC1 (stereo unspecified)
inactive: growth inhibition [1] -8.38% | growth inhibition [2] -13.2% | viability increase [3] -0.5% | viability [4] 107% | viability [5] 96% | inhibition [6] 0.495% | RAM network inhibition [7] 2.85%

COCCNC(=O)CN(c1ccccc1OC)S(C)(=O)=O
inactive: growth inhibition [1] -6.76% | growth inhibition [2] 1.17% | viability increase [3] 0.7% | viability [4] 101% | viability [5] 101% | inhibition [6] 2.75% | RAM network inhibition [7] 0.67%

CCOC(=O)c1c(N)sc2c(O)c(Br)ccc12
inactive: growth inhibition [1] -26.9% | growth inhibition [2] -1.8% | viability increase [3] -0.49% | viability [4] 104% | viability [5] 107% | inhibition [6] 1.01% | RAM network inhibition [7] 5.24%

CCC(C)Sc1nc2c(cnn2-c2ccc(C)c(C)c2)c(=O)[nH]1 (stereo unspecified)
inactive: growth inhibition [1] -5.49% | growth inhibition [2] 1.98% | viability increase [3] -3.4% | viability [4] 73% | viability [5] 75.9% | inhibition [6] 3.72% | RAM network inhibition [7] -0.06%

CCC(C)NC(=O)C1CCN(C(=O)c2ccccc2)CC1 (stereo unspecified)
inactive: growth inhibition [1] -3.49% | growth inhibition [2] -5.37% | viability increase [3] 0.74% | viability [4] 102% | viability [5] 98.2% | inhibition [6] 1.18% | RAM network inhibition [7] 1.87%

COC(=O)c1ccc(OC(=O)c2nn(C)cc2Cl)c(OC)c1
inactive: growth inhibition [1] -0.14% | growth inhibition [2] 10.2% | viability increase [3] -5.78% | viability [4] 101% | viability [5] 95.5% | inhibition [6] -0.22% | RAM network inhibition [7] -0.57%

Source: PubChem BioAssay
